This note sets out measurements from the RNAGym collection of RNA variant scans (doi:10.1126/science.aae0568).

This sample holds only a part of the variants without activity. A value given as a limit tells only on which side of the number the result lay.

Sequences and labels used below:
B1: tRNA (parent)
chain: GUUCCGUUGGCGUAAUGGUAACGCGUCUCCCUCCUAAGGAGAAGACUGCGGGUUCGAGUCCCGUACGGAACG

In the data set the parent is B1. The data set is described as follows: yeast fitness relative to wild type (ratio to wild type); higher = fitter; tRNA-Arg(CCU), competitive growth, 37 C, YPD. A digest of the protocol:
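Start and end populations of a pooled competition were compared by 100-nucleotide paired-end sequencing of gene amplicons. The Saccharomyces cerevisiae strains carried tRNA-Arg(CCU) gene variants at the native genomic locus, synthesised with a 3% per-site mutation rate at 69 sites, and competed in YPD at 37°C for 24 hours in six parallel replicates. Darwinian fitness relative to wild type was based on the change in genotype frequencies. Genotypes required ≥ 100 starting reads, and estimates < 0.5 were set to 0.5.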
In the case of A36C G41A U53C, the yeast fitness stood at 0.56.

Turning to U35C G41A A70G, the yeast fitness came to 0.689.

For A36U C46G, the yeast fitness turned out to be 0.655.

With A36C C62U, the yeast fitness was found to be 0.583.

On to U35C C60U, for which the yeast fitness worked out at 0.546.

In the case of A36C A40G G48A A65U C66U A69U, the yeast fitness was at most 0.5.

For the variant A36G C61U C66U, the yeast fitness worked out at 0.543.

Take A36U A45G C49A C66U A70G: the yeast fitness is at most 0.5.

For the variant U35C C46U, the yeast fitness is 0.938.

With U35C C46G, the yeast fitness stood at 0.906.

In the case of A36C C62A G67A A70G, the yeast fitness is at most 0.5.

Take A36C G58C: the yeast fitness turned out to be 0.618.

With A36G C55A C60U, the yeast fitness is at most 0.5.

Turning to U35G A45G, the yeast fitness came to 0.669.

For the variant A36G G41C C60G, the yeast fitness amounted to 0.682.

U35G A43G U59A: the yeast fitness stood at 0.658.

As to U35C U47A C49U, the yeast fitness came out at 0.603.

On to A36G A45G A65U, for which the yeast fitness was found to be 0.54.

In the case of A36G C60A A70G, the yeast fitness is at most 0.5.

Take A36G G41C: the yeast fitness is 0.955.

As for A36C U54G, the yeast fitness stood at 0.522.

In the case of U35G A45C G56C, the yeast fitness is at most 0.5.

Regarding U35G C49G G52C C62G A69C, the yeast fitness is at most 0.5.

Regarding A36G G63A, the yeast fitness turned out to be 0.944.

With A36G G63C, the yeast fitness is 0.724.

Turning to A36G C60U, the yeast fitness is 0.793.

In the case of A36G C60G, the yeast fitness was 0.629.

Consider A36C A43C, for which the yeast fitness came out at 0.626.

In the case of A36C A57C G68A, the yeast fitness was 0.541.

In the case of A36C G50A C55A, the yeast fitness was found to be 0.766.

For the variant A36U, the yeast fitness was determined as 0.714.

Regarding A36G, the yeast fitness turned out to be 0.993.

For A36C, the yeast fitness was found to be 0.705.

Turning to U35C C49G, the yeast fitness was determined as 0.883.

For A36U A43G, the yeast fitness was found to be 0.745.

For the variant A36U A43C, the yeast fitness stood at 0.569.

A36U A45G C66U A70G: the yeast fitness was at most 0.5.

Take A36G U59A A65C A70C: the yeast fitness was at most 0.5.

As for U35G A45U A57C, the yeast fitness is at most 0.5.

On to A36G G50C, for which the yeast fitness was 0.723.

U35C U47A: the yeast fitness was found to be 0.734.

With U35C G39C, the yeast fitness amounted to 0.747.

As for A36G G67A, the yeast fitness stood at 0.864.

With A36G G67U, the yeast fitness was found to be 0.901.

As to A36G U59C, the yeast fitness was found to be 1.18.

Take U35C G48A C55U A70G: the yeast fitness amounted to 0.56.

Consider U35G A70U, for which the yeast fitness is 0.674.

Take A36G A65U G67A: the yeast fitness came to 0.502.

As to A36G C49G G63A A69C A70C, the yeast fitness is at most 0.5.

As to A36U A45U C66U, the yeast fitness was 0.535.

Consider A36G C49U C66G, for which the yeast fitness was at most 0.5.

On to U35C C60G C61U, for which the yeast fitness is at most 0.5.

Regarding A36G A65C, the yeast fitness came out at 0.9.

As for A36G A65G, the yeast fitness was determined as 0.831.

As for A36U A40U G44C C60U, the yeast fitness is at most 0.5.

As to A36C G58C C62U, the yeast fitness is at most 0.5.

For the variant A36C A37C U53G A70C, the yeast fitness was 0.582.

As to A36G A45C U47C G48A, the yeast fitness is at most 0.5.

On to A36U A37G A40C C66U, for which the yeast fitness is 0.636.

On to A36U A43G C46A G48C A70C, for which the yeast fitness is at most 0.5.

A36G A40C A42G: the yeast fitness is 0.768.

In the case of A36G G48C, the yeast fitness came to 0.905.

On to A36C A37C, for which the yeast fitness was 0.54.

A36C A70C: the yeast fitness was determined as 0.605.

As for A36C A70G, the yeast fitness was 0.605.

In the case of A36C G44C G51C, the yeast fitness is at most 0.5.

For A36U A37U C55A G63C, the yeast fitness was at most 0.5.

With U35C G51U C61U, the yeast fitness turned out to be 0.53.

In the case of A36C U47C, the yeast fitness worked out at 0.674.

With A36G A45G C49U, the yeast fitness was found to be 0.578.

Turning to A36G U54A C62U, the yeast fitness was at most 0.5.

Turning to U35C C49U G63C, the yeast fitness turned out to be 0.548.

For the variant U35C U54G, the yeast fitness is 0.552.

U35C U54A: the yeast fitness was at most 0.5.

In the case of U35C U64G C66G, the yeast fitness is at most 0.5.

Consider A36C A65C, for which the yeast fitness was determined as 0.601.

As to A36U C49A G52A, the yeast fitness is at most 0.5.

Take U35G A40G A57G: the yeast fitness was determined as 0.548.

As to A36C G67C, the yeast fitness was found to be 0.537.

For A36C G67U, the yeast fitness was 0.596.

For A36G U53A C62A, the yeast fitness was at most 0.5.

Take A36G U54G: the yeast fitness is 0.66.

On to A36G U54C, for which the yeast fitness was 0.906.

For the variant A36U C49U, the yeast fitness came to 0.585.

Take A36U C49G: the yeast fitness is 0.607.

U35C G56A: the yeast fitness is 0.735.

In the case of A36U G38A C49G C60G A70G, the yeast fitness stood at 0.592.

For the variant U35G G58C, the yeast fitness stood at 0.653.

On to U35G G58A, for which the yeast fitness was 0.675.

Regarding A36U A40C A45U C62G G63A, the yeast fitness was at most 0.5.

A36C G48A C66G: the yeast fitness is at most 0.5.

Take A36U G39C A57U: the yeast fitness was at most 0.5.

For A36G G68A, the yeast fitness stood at 0.905.

Regarding A36C C49A, the yeast fitness was found to be 0.563.

On to A36C C49U, for which the yeast fitness is 0.557.

In the case of A36C C49G, the yeast fitness came to 0.56.

For A36C G68C, the yeast fitness was determined as 0.591.

For A36U A37G A40C, the yeast fitness is at most 0.5.

Turning to A36C G56C C66U, the yeast fitness is at most 0.5.

With U35C G38A, the yeast fitness is 0.891.

As to A36G G63A A69U, the yeast fitness was found to be 0.688.

Take A36G A43G: the yeast fitness was 0.975.

Regarding A36G A43U, the yeast fitness amounted to 1.01.

As to A36G A57C, the yeast fitness worked out at 0.645.

For A36G A57U, the yeast fitness was determined as 0.859.

Take U35C C49U C66U: the yeast fitness came out at 0.681.

As for U35G A43G C46U, the yeast fitness is 0.702.

As for A36G A42U, the yeast fitness was found to be 0.902.

In the case of A36G A42C, the yeast fitness is 0.976.

As to A36U C55U A65C, the yeast fitness was at most 0.5.

On to A36G G52A C62G, for which the yeast fitness was at most 0.5.

Take U35G C49G A65C: the yeast fitness was at most 0.5.

In the case of A36C U47A G48C U54G, the yeast fitness was 0.544.

In the case of A36U A45C C49U, the yeast fitness is at most 0.5.

For the variant A36C G50C G63C, the yeast fitness was determined as 0.652.

On to A36C C49U C55U C62G G68C, for which the yeast fitness is at most 0.5.

Take U35C C55A A69U: the yeast fitness is at most 0.5.

As to A36G A45G A65U G67U, the yeast fitness is at most 0.5.

As to U35C G44A C46G G50C U53A, the yeast fitness was determined as 0.583.

In the case of A36G A43C U64C, the yeast fitness stood at 0.687.

Regarding A36U A37C A70G, the yeast fitness was at most 0.5.

As for A36G A40C, the yeast fitness was 0.961.

Regarding A36G A40U, the yeast fitness worked out at 0.938.

Consider A36U G38A A40G, for which the yeast fitness was at most 0.5.

On to A36C U47A G48C U54G C62U, for which the yeast fitness is at most 0.5.

As to A36C A57G, the yeast fitness worked out at 0.642.

In the case of A36G A42C G67C A69C, the yeast fitness was determined as 0.559.

As for A36G G39C, the yeast fitness stood at 0.787.

As to A36G G39A, the yeast fitness is 0.954.

For A36G C61U A70U, the yeast fitness turned out to be 0.755.

As to A36G A57C A65U, the yeast fitness is at most 0.5.

As to A36G G39A U47A G68C, the yeast fitness is at most 0.5.

As for U35G C55G C62U, the yeast fitness is at most 0.5.

Regarding U35G C61G, the yeast fitness is at most 0.5.

Consider U35C C49G A70U, for which the yeast fitness worked out at 0.563.

As for A36U A40U A57G, the yeast fitness was at most 0.5.

A36G A42U A57U: the yeast fitness is at most 0.5.

Take A36G A42G C55A: the yeast fitness was at most 0.5.

Take A36C U47A G48C U54G A65C G67A: the yeast fitness was at most 0.5.

Take U35G U54A C62U G68A: the yeast fitness is at most 0.5.

As for A36C A37G G56C, the yeast fitness is at most 0.5.

For A36G C46G G63A, the yeast fitness was 0.652.

As for U35G A57G, the yeast fitness was determined as 0.698.

For the variant U35C G41A, the yeast fitness amounted to 0.882.

With A36U G39C C61U, the yeast fitness is at most 0.5.

Turning to A36G G44C, the yeast fitness is 0.981.

In the case of A36G G44U, the yeast fitness amounted to 0.711.

With A36U A45U A57U, the yeast fitness is at most 0.5.

Turning to A36G G38C G52C A57U, the yeast fitness is at most 0.5.

For the variant U35C G38U C46U C55G, the yeast fitness was at most 0.5.

Consider A36C G39A, for which the yeast fitness was at most 0.5.

Turning to A36G A42C A69U, the yeast fitness turned out to be 0.744.

Take A36C A45U U47C G52C A65U G67C: the yeast fitness is at most 0.5.

U35G A42U A69C: the yeast fitness is at most 0.5.

As for A36U C61G, the yeast fitness was determined as 0.698.

As for A36G A57G C62A, the yeast fitness was 0.549.

Turning to A36U C49A A69U, the yeast fitness was found to be 0.565.

Take U35C C55G: the yeast fitness was 0.59.

Consider A36U A42U C49U A69C, for which the yeast fitness is at most 0.5.

As for U35G C49G U64A, the yeast fitness is 0.525.

With U35G G56A, the yeast fitness worked out at 0.599.

A36G A69U: the yeast fitness worked out at 1.02.

As for A36G A69C, the yeast fitness came out at 1.05.

Regarding A36G G41A A43G C60U A70C, the yeast fitness was at most 0.5.

With A36U A69C, the yeast fitness worked out at 0.629.

Turning to A36U A69G, the yeast fitness amounted to 0.617.

In the case of U35G G63A G68C, the yeast fitness was at most 0.5.
